Calls of active or inactive are those of the source. The calls are words filed in the database; no cut-off is given here.
Experiments:
[1] = Cytotoxicity against human NCI-H322 cells assessed as reduction in cell viability measured after 72 hrs by CellTiter-Blue cell viability assay; assay type: functional, cell-based; conditions: Homo sapiens, NCI-H322, 72 h; read-out: IC50
Outline: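 Monolayer cultures in RPMI-1640 with 10% FBS at 37°C, seeded at 850 (H460 CTR5), 660 (H460 LKB1+/+) or 1780 (H322) cells/well so that the end point reaches 70–80% confluence. Treated 72h; vehicle 0.15% DMSO. CellTiter-Blue added until colour change (50–60, 80–90 or 100–120 min respectively), fluorescence read at 590 nm. IC50 by nonlinear regression; three independent experiments.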

NCI-H460 [2] = assay: Induction of apoptosis in human NCI-H460 cells expressing CTR5 gene assessed as viable cells at 5 uM measured after 72 hrs by Annexin V-Cy5/propidium iodide staining-based flow cytometry (reference value: 93%); assay type: functional; conditions: NCI-H460, 72 h, read-out: Activity
NCI-H460 [3] = assay: Induction of apoptosis in human NCI-H460 cells expressing CTR5 gene assessed as early apoptotic cells at 5 uM measured after 72 hrs by Annexin V-Cy5/propidium iodide staining-based flow cytometry (reference value: 1.7%); assay type: functional
NCI-H460 [4] = assay: Induction of apoptosis in human NCI-H460 cells expressing CTR5 gene assessed as cleaved PARP level at 3 to 5.5 uM measured after 24 hrs by Western blot analysis; assay type: functional, cell-based
Outline: (§1)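 Cells were seeded at 3×10^5 (H460) or 4.2×10^5 (H322) per dish and treated 24h later with DMSO or a concentration series for 24h. Lysed in cold RIPA with phosphatase and protease inhibitors, then sonicated. 30 μg protein run on Bis-Tris gels and transferred to nitrocellulose or PVDF. Detection used infrared secondary antibodies on an Odyssey imager. Signal normalized to β-actin or GAPDH and to DMSO control; three independent experiments.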

NCI-H460 [5] = assay: Induction of apoptosis in human NCI-H460 cells expressing CTR5 gene assessed as increase in cleavage of procaspase8 at 3 to 4.5 uM measured after 24 hrs by Western blot analysis; assay type: functional, cell-based; outline: as §1
NCI-H460 [6] = assay: Induction of apoptosis in human NCI-H460 cells expressing CTR5 gene assessed as downregulation of Mcl1 short isoform expression at 3 to 4.5 uM measured after 24 hrs by Western blot analysis; assay type: functional, cell-based; outline: as §1
NCI-H460 [7] = assay: Induction of autophagy in human NCI-H460 cells expressing CTR5 gene assessed as acidic vesicular organelle formation at 3 uM measured after 72 hrs by acridine orange dye based flow cytometry (reference value: 91.2%); assay type: functional
NCI-H460 [8] = assay: Induction of autophagy in human NCI-H460 cells expressing CTR5 gene assessed as acidic vesicular organelle formation at 4 uM measured after 72 hrs by acridine orange dye based flow cytometry (reference value: 91.2%); assay type: functional
NCI-H460 [9] = assay: Induction of apoptosis in human NCI-H460 cells expressing CTR5 gene assessed as late apoptotic cells at 20 uM measured after 72 hrs by Annexin V-Cy5/propidium iodide staining-based flow cytometry (reference value: 2.7%); assay type: functional
NCI-H460 [10] = assay: Induction of apoptosis in human NCI-H460 cells expressing CTR5 gene assessed as early apoptotic cells at 4 uM measured after 72 hrs by Annexin V-Cy5/propidium iodide staining-based flow cytometry (reference value: 1.8%); assay type: functional
NCI-H460 [11] = assay: Induction of apoptosis in human NCI-H460 cells expressing CTR5 gene assessed as late apoptotic cells at 4 uM measured after 72 hrs by Annexin V-Cy5/propidium iodide staining-based flow cytometry (reference value: 2.7%); assay type: functional
NCI-H460 [12] = assay: Induction of apoptosis in human NCI-H460 cells expressing CTR5 gene assessed as necrotic cells at 4 uM measured after 72 hrs by Annexin V-Cy5/propidium iodide staining-based flow cytometry (reference value: 0.9%); assay type: functional
NCI-H460 [13] = assay: Induction of apoptosis in human NCI-H460 cells expressing CTR5 gene assessed as viable cells at 4 uM measured after 72 hrs in presence of autophagy inhibitor chloroquine by Annexin V-Cy5/propidium iodide staining-based flow cytometry (reference value: 94.6%); assay type: functional; conditions: NCI-H460, 72 h, read-out: Activity
NCI-H460 [14] = assay: Induction of apoptosis in human NCI-H460 cells expressing CTR5 gene assessed as late apoptotic cells at 4 uM measured after 72 hrs in presence of autophagy inhibitor chloroquine by Annexin V-Cy5/propidium iodide staining-based flow cytometry (reference value: 2.7%); assay type: functional
NCI-H460 [15] = assay: Increase in Beclin1 level in human NCI-H460 cells expressing CTR5 gene at 3 to 5.5 uM measured after 24 hrs by Western blot analysis; assay type: functional, cell-based; outline: as §1
[16] = Downregulation of p62 level in human NCI-H322 cells at 3 to 5.5 uM measured after 24 hrs by Western blot analysis; assay type: functional, cell-based; outline: as §1
[17] = Upregulation of Atg3 level in human NCI-H460 cells expressing CTR5 gene at 3.5 uM measured after 24 hrs by reverse-phase protein array method relative to control; assay type: functional, cell-based
[18] = biological target: Serine/threonine-protein kinase mTOR (Homo sapiens) (UniProt P42345); assay: Inhibition of mTOR in human NCI-H460 cells expressing CTR5 gene assessed as upregulation of EIF4E pS09 level; assay type: cell-based
NCI-H460 [19] = assay: Induction of autophagy in human NCI-H460 cells expressing CTR5 gene measured after 24 hrs by reverse-phase protein array method; assay type: functional, cell-based

inhibition [18]: Active
Structure (SMILES): C=C(C)[C@@H]1CC[C@]2(C)[C@H](C[C@@H](F)C34OC(=O)[C@@]5(CC[C@@H](C)[C@H](C)[C@@H]35)CC[C@]42C)[C@@]1(C)CCC(=O)NCCC
IC50 [1]: 3.3 µM
viability at 5 µM (NCI-H460 [2]): 51.9%
Activity (NCI-H460 [3]): 13.4%
Activity (NCI-H460 [4]): Active
Activity (NCI-H460 [5]): Active
Activity (NCI-H460 [6]): Dose-dependent effect
Activity (NCI-H460 [7]): 88.6%
Activity (NCI-H460 [8]): 66.7%
Activity (NCI-H460 [9]): 2%
Activity (NCI-H460 [10]): 7.6%
Activity (NCI-H460 [11]): 11.5%
Activity (NCI-H460 [12]): 3.6%
viability at 4 µM (NCI-H460 [13]): 77.4%
Activity (NCI-H460 [14]): 11.5%
Activity (NCI-H460 [15]): Active
Activity [16]: Active
Activity [17]: 5.1%
Activity (NCI-H460 [19]): Active

Reference: ChEMBL document CHEMBL3871266, “Synthesis and cytotoxic activity of novel A-ring cleaved ursolic acid derivatives in human non-small cell lung cancer cells” (Eur J Med Chem, 2016)
